Measured values taken from ChEMBL document CHEMBL4340580, “Antibacterial and Inhibitory Activities against Nitric Oxide Production of Coumaronochromones and Prenylated Isoflavones from Millettia extensa” (J Nat Prod, 2019).
pIC50: −log10 of the molar value. In brackets after ≈: the same amount, converted by molar mass. Activity calls are given as the source filed them. The calls are words filed in the database; no cut-off is given here.

Assays:
[1] = Toxicity in mouse RAW264.7 cells assessed as cell viability at 10 uM by MTT assay; assay type: cell-based; conditions: read-out: Activity
[2] = test system: RAW264.7; assay: Inhibition of LPS-induced nitric oxide production in mouse RAW264.7 cells incubated for 24 hrs by Griess reagent based assay; assay type: functional, cell-based; conditions: for IC50: raw264.7; for pIC50: Mus musculus, RAW264.7, 24 h, read-out: IC50
Summary of the method: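 RAW 264.7 cells were seeded at 5.0 × 10^5 cells/mL and held 24 h at 37 °C, 5% CO2. Medium was discarded and cells were stimulated with 1 μg/mL LPS with or without compound for 24 h at 37 °C. Supernatant was mixed 1:1 with Griess reagent for 10 min at room temperature. Absorbance was read at 570 nm against a sodium nitrite calibration curve, giving IC50.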

[3] = test system: Bacillus cereus; assay: Antibacterial activity against Bacillus cereus by CLSI protocol based method; assay type: functional
Summary of the method: (§1)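 Strains came from the Microbiological Resources Center, Bangkok, Thailand. Antibacterial testing followed Clinical and Laboratory Standards Institute recommendations.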

[4] = test system: Escherichia coli; assay: Antibacterial activity against Escherichia coli at >128 ug/ml by CLSI protocol based method; assay type: functional, organism-based; summary of the method: as §1
[5] = test system: Micrococcus luteus; assay: Antibacterial activity against Micrococcus luteus by CLSI protocol based method; assay type: functional; summary of the method: as §1
[6] = test system: Staphylococcus aureus; assay: Antibacterial activity against Staphylococcus aureus by CLSI protocol based method; assay type: functional; summary of the method: as §1
[7] = test system: Streptococcus mutans; assay: Antibacterial activity against Streptococcus mutans by CLSI protocol based method; assay type: functional; summary of the method: as §1
[8] = test system: Shigella flexneri; assay: Antibacterial activity against Shigella flexneri by CLSI protocol based method; assay type: functional; summary of the method: as §1
[9] = test system: Pseudomonas aeruginosa; assay: Antibacterial activity against Pseudomonas aeruginosa by CLSI protocol based method; assay type: functional; summary of the method: as §1
[10] = test system: Staphylococcus epidermidis; assay: Antibacterial activity against Staphylococcus epidermidis by CLSI protocol based method; assay type: functional; summary of the method: as §1
[11] = test system: Escherichia coli; assay: Antibacterial activity against Escherichia coli by CLSI protocol based method; assay type: functional; summary of the method: as §1
[12] = test system: Shigella flexneri; assay: Antibacterial activity against Shigella flexneri at >128 ug/ml by CLSI protocol based method; assay type: functional, organism-based; summary of the method: as §1
[13] = test system: Pseudomonas aeruginosa; assay: Antibacterial activity against Pseudomonas aeruginosa at >128 ug/ml by CLSI protocol based method; assay type: functional, organism-based; summary of the method: as §1
[14] = test system: Bacillus cereus; assay: Antibacterial activity against Bacillus cereus at >128 ug/ml by CLSI protocol based method; assay type: functional, organism-based; summary of the method: as §1
[15] = test system: Micrococcus luteus; assay: Antibacterial activity against Micrococcus luteus at >128 ug/ml by CLSI protocol based method; assay type: functional, organism-based; summary of the method: as §1
[16] = test system: Streptococcus mutans; assay: Antibacterial activity against Streptococcus mutans at >128 ug/ml by CLSI protocol based method; assay type: functional, organism-based; summary of the method: as §1

| Molecule | viability at 10 µM [1] [%] | IC50 [2] | MIC [3] | Activity [4] | MIC [5] | MIC [6] [µg/mL] | MIC [7] | MIC [8] | MIC [9] | MIC [10] [µg/mL] | MIC [11] | Activity [12] | Activity [13] | pIC50 [2] | Activity [14] | Activity [15] | Activity [16] |
| --- | --- | --- | --- | --- | --- | --- | --- | --- | --- | --- | --- | --- | --- | --- | --- | --- | --- |
| COc1c2c(cc3c1C(=O)[C@]1(O)c4ccc(OCC=C(C)C)cc4O[C@@H]1O3)OC(C)(C)C=C2 | 64.4 | Not Active | 32 µg/mL (≈ 71 µM) | inactive | 64 µg/mL (≈ 142 µM) | 32 (≈ 71 µM) | 128 µg/mL (≈ 284 µM) | inactive | inactive | 128 (≈ 284 µM) | inactive | inactive | inactive | – | – | – | – |
| COc1ccc2c(c1)c(CC(=O)O)c(C)n2C(=O)c1ccc(Cl)cc1 [INDOMETHACIN] | – | – | – | – | – | – | – | – | – | – | – | – | – | 4.20 | – | – | – |
| CC(C)=CCc1c(O)c(CC=C(C)C)c2occ(-c3ccc(O)c(O)c3)c(=O)c2c1O | 90.2 | – | 16 µg/mL (≈ 37.9 µM) | – | 16 µg/mL (≈ 37.9 µM) | 32 (≈ 75.7 µM) | 16 µg/mL (≈ 37.9 µM) | 128 µg/mL (≈ 303 µM) | 128 µg/mL (≈ 303 µM) | 128 (≈ 303 µM) | 128 µg/mL (≈ 303 µM) | – | – | 4.84 | – | – | – |
| CN[C@H](CC(C)C)C(=O)N[C@H]1C(=O)N[C@@H](CC(N)=O)C(=O)N[C@H]2C(=O)N[C@H]3C(=O)N[C@H](C(=O)N[C@H](C(=O)O)c4cc(O)cc(O)c4-c4cc3ccc4O)[C@H](O)c3ccc(c(Cl)c3)Oc3cc2cc(c3O[C@@H]2O[C@H](CO)[C@@H](O)[C@H](O)[C@H]2O[C@H]2C[C@](C)(N)[C@H](O)[C@H](C)O2)Oc2ccc(cc2Cl)[C@H]1O [VANCOMYCIN] | – | – | 0.125 µg/mL (≈ 0.0863 µM) | – | 0.25 µg/mL (≈ 0.173 µM) | 0.25 (≈ 0.173 µM) | 0.25 µg/mL (≈ 0.173 µM) | – | – | 0.25 (≈ 0.173 µM) | – | – | – | – | – | – | – |
| COc1c2c(cc3occ(-c4ccc(OCC=C(C)C)c(O)c4)c(=O)c13)OC(C)(C)C=C2 | 64.5 | Not Active | inactive | inactive | inactive | 128 (≈ 295 µM) | inactive | 128 µg/mL (≈ 295 µM) | inactive | 128 (≈ 295 µM) | inactive | – | inactive | – | inactive | inactive | inactive |
| CC(C)=CCc1c2c(c(O)c3c(=O)c(-c4ccc(O)cc4)coc13)C=CC(C)(C)O2 [WARANGALONE] | 86.5 | – | – | – | – | – | – | – | – | – | – | – | – | 5.07 | – | – | – |
| C=CC(C)(C)c1cc(-c2coc3cc4c(c(OC)c3c2=O)C=CC(C)(C)O4)c(O)cc1O | – | – | 8 µg/mL (≈ 18.4 µM) | – | 32 µg/mL (≈ 73.6 µM) | 8 (≈ 18.4 µM) | 128 µg/mL (≈ 295 µM) | inactive | 128 µg/mL (≈ 295 µM) | 128 (≈ 295 µM) | 128 µg/mL (≈ 295 µM) | inactive | – | – | – | – | – |
| CC(C)=CCOc1ccc2c(c1)O[C@@H]1Oc3cc4c(c(O)c3C(=O)[C@]21O)C=CC(C)(C)O4 | 65.3 | Not Active | 32 µg/mL (≈ 73.3 µM) | inactive | 64 µg/mL (≈ 147 µM) | 32 (≈ 73.3 µM) | 128 µg/mL (≈ 293 µM) | inactive | inactive | 128 (≈ 293 µM) | inactive | inactive | inactive | – | – | – | – |
| COc1cc(-c2coc3cc4c(c(O)c3c2=O)C=CC(C)(C)O4)c(OC)cc1OCC=C(C)C | 60.1 | Not Active | inactive | inactive | inactive | 128 (≈ 276 µM) | inactive | 128 µg/mL (≈ 276 µM) | inactive | 128 (≈ 276 µM) | inactive | – | inactive | – | inactive | inactive | inactive |
| CC(C)=CCC1=C(O)c2c(occ(-c3ccc(O)c(O)c3)c2=O)C(CC=C(C)C)(CC=C(C)C)C1=O | – | – | 32 µg/mL (≈ 65.2 µM) | – | 2 µg/mL (≈ 4.08 µM) | 4 (≈ 8.15 µM) | 16 µg/mL (≈ 32.6 µM) | 128 µg/mL (≈ 261 µM) | 128 µg/mL (≈ 261 µM) | 4 (≈ 8.15 µM) | 128 µg/mL (≈ 261 µM) | – | – | – | – | – | – |
| C=CC(C)(C)c1cc(-c2coc3cc4c(c(O)c3c2=O)C=CC(C)(C)O4)ccc1O | 61.1 | Not Active | 64 µg/mL (≈ 158 µM) | inactive | 64 µg/mL (≈ 158 µM) | 64 (≈ 158 µM) | 128 µg/mL (≈ 316 µM) | 128 µg/mL (≈ 316 µM) | inactive | 128 (≈ 316 µM) | inactive | – | inactive | – | – | – | – |
| CC(C)=CCc1c2c(c(O)c3c(=O)c4c(oc5cc(O)ccc54)oc13)C=CC(C)(C)O2 | 79.2 | Not Active | 128 µg/mL (≈ 306 µM) | inactive | inactive | 128 (≈ 306 µM) | inactive | 128 µg/mL (≈ 306 µM) | inactive | 128 (≈ 306 µM) | inactive | – | inactive | – | – | inactive | inactive |
| CC(C)=CCC1=C(O)c2c(occ(-c3ccc(O)cc3O)c2=O)C(CC=C(C)C)(CC=C(C)C)C1=O | 75.5 | Not Active | – | – | – | – | – | – | – | – | – | – | – | – | – | – | – |
| CC(C)=CCc1c2c(c(O)c3c(=O)c(-c4ccc(O)cc4O)coc13)C=CC(C)(C)O2 | 75.5 | Not Active | – | – | – | – | – | – | – | – | – | – | – | – | – | – | – |
| COc1c2c(cc3occ(-c4ccc(OCC=C(C)C)cc4)c(=O)c13)OC(C)(C)C=C2 | 68.7 | Not Active | – | – | – | – | – | – | – | – | – | – | inactive | – | – | – | – |
| COc1c2c(cc3occ(-c4ccc(OCC=C(C)C)cc4O)c(=O)c13)OC(C)(C)C=C2 | – | – | inactive | inactive | inactive | 128 (≈ 295 µM) | inactive | inactive | inactive | 128 (≈ 295 µM) | inactive | inactive | inactive | – | inactive | inactive | inactive |
| CC1(C)C=Cc2c(c(CCO)c3occ(-c4ccc(O)c(O)c4)c(=O)c3c2O)O1 | 68.2 | Not Active | – | – | 32 µg/mL (≈ 80.7 µM) | – | 128 µg/mL (≈ 323 µM) | inactive | inactive | 128 (≈ 323 µM) | 128 µg/mL (≈ 323 µM) | inactive | inactive | – | – | – | – |
| GENTAMICIN | – | – | – | – | – | – | – | – | – | – | 0.25 µg/mL | – | – | – | – | – | – |
| CC(C)=CCOc1ccc(-c2coc3cc(OCC=C(C)C)cc(O)c3c2=O)cc1 | 72.2 | Not Active | inactive | inactive | inactive | 128 (≈ 315 µM) | inactive | 128 µg/mL (≈ 315 µM) | inactive | 128 (≈ 315 µM) | inactive | – | inactive | – | inactive | inactive | inactive |
